Data: ChEMBL document CHEMBL2086277, “Pyridonepezils, new dual AChE inhibitors as potential drugs for the treatment of Alzheimer's disease: synthesis, biological assessment, and molecular modeling” (Eur J Med Chem, 2012)

Assays:
[1] = molecular target: T1, Acetylcholinesterase (Homo sapiens, UniProt P22303); assay: Inhibition of human erythrocyte AChE using acetylthiocholine as substrate by Ellman method
[2] = molecular target: Cholinesterase (Homo sapiens, UniProt P06276); assay: Inhibition of human serum BChE using butyrylthiocholine as substrate by Ellman method
Method in brief: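 IC50 is the concentration giving 50% inhibition of human BuChE, reported as mean ± SEM of three independent experiments.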

[3] = Permeability of the compound in PBS/ethanol at 1 mg/ml after 4 hrs by PAMPA; assay type: ADME; conditions: for Papp at 4 h, 1 mg/ml: PAMPA, read-out: permeability
Method in brief: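 PAMPA-BBB: permeability (Pe) measured through a porcine brain lipid extract membrane, using PBS:EtOH (70:30) as the medium. The assay was validated against 15 commercial drugs by correlating measured with reported Pe values. Data are mean ± SD of three independent experiments.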

[4] = molecular target: T1, Acetylcholinesterase; assay: Ratio of donepezil IC50 to compound IC50 for human erythrocyte AChE using acetylthiocholine as substrate by Ellman method
[5] = molecular target: Cholinesterase (Equus caballus, UniProt P81908); assay: Inhibition of equine BChE
Cholinesterase (Equus caballus, UniProt P81908), sequence (P81908 whole entry): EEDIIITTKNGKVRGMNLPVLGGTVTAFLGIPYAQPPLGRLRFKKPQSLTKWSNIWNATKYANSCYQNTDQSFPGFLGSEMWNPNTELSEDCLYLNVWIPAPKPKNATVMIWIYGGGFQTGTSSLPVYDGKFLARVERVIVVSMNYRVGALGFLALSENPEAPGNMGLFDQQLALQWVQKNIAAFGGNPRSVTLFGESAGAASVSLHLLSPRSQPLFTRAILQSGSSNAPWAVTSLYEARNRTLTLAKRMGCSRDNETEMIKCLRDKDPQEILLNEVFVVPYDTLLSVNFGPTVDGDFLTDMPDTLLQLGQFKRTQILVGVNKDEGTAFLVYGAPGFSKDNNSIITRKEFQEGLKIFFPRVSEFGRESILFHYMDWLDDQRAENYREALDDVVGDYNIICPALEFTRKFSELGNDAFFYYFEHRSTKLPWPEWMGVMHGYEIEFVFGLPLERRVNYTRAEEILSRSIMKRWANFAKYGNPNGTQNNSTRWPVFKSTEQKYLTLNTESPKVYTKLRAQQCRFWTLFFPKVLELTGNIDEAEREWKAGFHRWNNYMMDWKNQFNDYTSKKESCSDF

T1 sequence (P22303 whole entry): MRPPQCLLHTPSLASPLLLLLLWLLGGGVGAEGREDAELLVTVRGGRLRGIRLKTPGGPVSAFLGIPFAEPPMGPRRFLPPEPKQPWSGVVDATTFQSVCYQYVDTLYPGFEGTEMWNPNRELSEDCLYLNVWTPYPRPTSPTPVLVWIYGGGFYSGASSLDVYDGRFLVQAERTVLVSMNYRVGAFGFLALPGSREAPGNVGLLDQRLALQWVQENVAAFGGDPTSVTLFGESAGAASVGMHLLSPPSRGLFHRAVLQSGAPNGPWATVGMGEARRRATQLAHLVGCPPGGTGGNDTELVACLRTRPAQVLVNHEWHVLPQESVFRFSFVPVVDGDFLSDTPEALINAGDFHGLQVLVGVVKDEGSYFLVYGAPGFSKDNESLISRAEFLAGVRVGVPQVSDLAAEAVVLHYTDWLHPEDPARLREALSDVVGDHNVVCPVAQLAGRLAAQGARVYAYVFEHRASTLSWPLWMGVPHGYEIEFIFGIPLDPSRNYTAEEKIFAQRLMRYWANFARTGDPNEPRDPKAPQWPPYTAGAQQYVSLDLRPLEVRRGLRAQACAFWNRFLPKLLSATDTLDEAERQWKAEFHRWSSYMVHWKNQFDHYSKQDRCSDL
Cholinesterase (Homo sapiens, UniProt P06276), sequence (P06276 whole entry): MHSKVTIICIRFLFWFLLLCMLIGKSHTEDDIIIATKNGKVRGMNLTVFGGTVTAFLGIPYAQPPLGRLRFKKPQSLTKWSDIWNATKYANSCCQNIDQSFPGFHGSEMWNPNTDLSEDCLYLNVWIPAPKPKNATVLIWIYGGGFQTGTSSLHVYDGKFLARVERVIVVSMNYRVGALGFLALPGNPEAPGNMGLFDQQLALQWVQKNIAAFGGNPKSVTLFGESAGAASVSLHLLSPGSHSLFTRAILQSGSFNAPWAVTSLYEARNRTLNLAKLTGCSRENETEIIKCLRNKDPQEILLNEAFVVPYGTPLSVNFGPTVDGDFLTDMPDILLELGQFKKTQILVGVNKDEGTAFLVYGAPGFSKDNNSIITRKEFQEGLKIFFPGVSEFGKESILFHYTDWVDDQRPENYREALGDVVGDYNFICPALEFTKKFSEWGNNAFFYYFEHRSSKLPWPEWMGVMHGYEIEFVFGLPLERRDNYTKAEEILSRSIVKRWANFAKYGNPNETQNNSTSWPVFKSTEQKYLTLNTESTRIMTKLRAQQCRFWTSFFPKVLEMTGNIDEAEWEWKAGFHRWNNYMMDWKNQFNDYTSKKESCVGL

SMILES: N#Cc1cc(C#N)c(NC2CCN(Cc3ccccc3)CC2)nc1N
- IC50 [1]: 3100 nM
- IC50 [2]: > 10000 nM
- Papp at 4 h, 1 mg/ml [3]: 17 ×10⁻⁶ cm/s

SMILES: N#Cc1cc(C#N)c(NCCCCC2CCN(Cc3ccccc3)CC2)nc1N
- IC50 [1]: 70 nM
- IC50 [2]: 1700 nM
- Papp at 4 h, 1 mg/ml [3]: 21.2 ×10⁻⁶ cm/s

SMILES: N#Cc1c(N)nc(NCCC2CCN(Cc3ccccc3)CC2)c(C#N)c1-c1ccccc1
- IC50 [1]: 390 nM
- IC50 [2]: 670 nM
- Papp at 4 h, 1 mg/ml [3]: 34 ×10⁻⁶ cm/s

SMILES: N#Cc1c(N)nc(NC2CCN(Cc3ccccc3)CC2)c(C#N)c1-c1ccccc1
- IC50 [1]: 8800 nM
- IC50 [2]: > 10000 nM
- permeability ([3]; pampa, 4 h): ND(Insoluble)

SMILES: N#Cc1cc(C#N)c(NCCC2CCN(Cc3ccccc3)CC2)nc1N
- IC50 [1]: 220 nM
- IC50 [2]: 260 nM
- Papp at 4 h, 1 mg/ml [3]: 14.4 ×10⁻⁶ cm/s

SMILES: N#Cc1cc(C#N)c(NCCCC2CCN(Cc3ccccc3)CC2)nc1N
- IC50 [1]: 9.4 nM
- IC50 [2]: 6600 nM
- Ratio IC50 [4]: 1.4
- Papp at 4 h, 1 mg/ml [3]: 20.8 ×10⁻⁶ cm/s

SMILES: N#Cc1c(N)nc(NCCCCC2CCN(Cc3ccccc3)CC2)c(C#N)c1-c1ccccc1
- IC50 [1]: 120 nM
- IC50 [2]: 580 nM
- Papp at 4 h, 1 mg/ml [3]: 25.7 ×10⁻⁶ cm/s

SMILES: N#Cc1cc(C#N)c(N2CCCC2)nc1N
- IC50 [5]: > 10000 nM

SMILES: N#Cc1c(N)nc(NCCCC2CCN(Cc3ccccc3)CC2)c(C#N)c1-c1ccccc1
- IC50 [1]: 240 nM
- IC50 [2]: 1500 nM
- Papp at 4 h, 1 mg/ml [3]: 31.6 ×10⁻⁶ cm/s
